Data published in article PMC5295499 (Bioorganic & medicinal chemistry letters, 2016).
Entries after “also recorded” stand apart in the source; their conditions may differ. Each block holds one molecule with its values, some of them ahead of it.

What was measured:
[1] = test system: MDM2-Luc exon-skipping reporter; assay: MDM2-Luc triple exon-skipping luciferase reporter assay; format: cell-based
Procedure, shortened: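 Stable cell line expressing the triple exon-skipping luciferase construct. Exon skipping induced by SF3B1-targeted splicing modulators switches on luciferase, so luminescence is the read-out. The assay was used to screen a library of 830 known drugs and 4359 bioactive compounds.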

Flt3 = target: T1, Flt3 (Homo sapiens, UniProt P36888); assay: Kinase profiling screen, Flt3; format: biochemical; conditions: 1 μM, in duplicate
T1 sequence (P36888 27-993): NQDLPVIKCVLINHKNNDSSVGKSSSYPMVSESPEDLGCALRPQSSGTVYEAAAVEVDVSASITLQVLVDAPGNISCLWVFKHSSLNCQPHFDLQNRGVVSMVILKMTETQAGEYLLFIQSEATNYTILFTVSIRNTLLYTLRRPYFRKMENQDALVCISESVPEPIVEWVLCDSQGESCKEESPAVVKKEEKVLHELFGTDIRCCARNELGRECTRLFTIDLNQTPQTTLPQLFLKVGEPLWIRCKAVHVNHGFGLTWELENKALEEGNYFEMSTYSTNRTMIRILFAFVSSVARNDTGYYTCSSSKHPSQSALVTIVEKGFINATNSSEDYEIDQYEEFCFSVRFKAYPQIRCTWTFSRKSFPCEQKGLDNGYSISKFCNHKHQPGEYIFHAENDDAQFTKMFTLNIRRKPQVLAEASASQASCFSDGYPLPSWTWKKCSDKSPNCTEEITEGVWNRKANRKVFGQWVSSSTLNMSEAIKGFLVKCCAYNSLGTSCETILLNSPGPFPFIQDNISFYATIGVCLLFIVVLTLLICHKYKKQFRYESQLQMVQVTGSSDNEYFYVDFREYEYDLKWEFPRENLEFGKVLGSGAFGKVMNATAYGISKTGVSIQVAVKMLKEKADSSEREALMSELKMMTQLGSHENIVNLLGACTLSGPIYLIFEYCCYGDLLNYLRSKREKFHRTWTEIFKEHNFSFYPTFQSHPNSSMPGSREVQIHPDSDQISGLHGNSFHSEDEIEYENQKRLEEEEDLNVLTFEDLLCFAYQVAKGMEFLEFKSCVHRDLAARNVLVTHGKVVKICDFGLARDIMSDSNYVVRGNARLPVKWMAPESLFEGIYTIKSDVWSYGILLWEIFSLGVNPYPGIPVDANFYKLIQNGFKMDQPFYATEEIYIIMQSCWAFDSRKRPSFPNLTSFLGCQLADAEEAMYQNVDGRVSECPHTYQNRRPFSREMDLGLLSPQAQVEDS

Src(1-530) = Src(1-530) (Homo sapiens, UniProt P12931); assay: Kinase profiling screen, Src; format: biochemical; conditions: 1 μM, in duplicate
Sequence of Src(1-530) (P12931 1-530): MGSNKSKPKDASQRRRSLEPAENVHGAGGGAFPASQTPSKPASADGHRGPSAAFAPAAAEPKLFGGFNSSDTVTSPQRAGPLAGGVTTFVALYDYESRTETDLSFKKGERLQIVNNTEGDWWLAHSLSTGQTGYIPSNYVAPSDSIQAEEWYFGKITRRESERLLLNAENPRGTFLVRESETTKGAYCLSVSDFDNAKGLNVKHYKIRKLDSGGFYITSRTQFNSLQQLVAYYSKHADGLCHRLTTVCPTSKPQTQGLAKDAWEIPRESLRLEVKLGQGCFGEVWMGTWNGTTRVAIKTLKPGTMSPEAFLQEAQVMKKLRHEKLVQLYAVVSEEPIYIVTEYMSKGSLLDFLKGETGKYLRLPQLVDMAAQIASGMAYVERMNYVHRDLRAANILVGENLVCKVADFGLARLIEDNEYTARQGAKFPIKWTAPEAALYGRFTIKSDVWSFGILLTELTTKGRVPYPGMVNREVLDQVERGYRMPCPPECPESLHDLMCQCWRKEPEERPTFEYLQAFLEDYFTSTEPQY

CLK1 = CLK1 (Homo sapiens, UniProt P49759); assay: CLK1 biochemical enzyme inhibition; conditions: screened for CLK1 activity, data not shown
Sequence of CLK1 (P49759 whole entry): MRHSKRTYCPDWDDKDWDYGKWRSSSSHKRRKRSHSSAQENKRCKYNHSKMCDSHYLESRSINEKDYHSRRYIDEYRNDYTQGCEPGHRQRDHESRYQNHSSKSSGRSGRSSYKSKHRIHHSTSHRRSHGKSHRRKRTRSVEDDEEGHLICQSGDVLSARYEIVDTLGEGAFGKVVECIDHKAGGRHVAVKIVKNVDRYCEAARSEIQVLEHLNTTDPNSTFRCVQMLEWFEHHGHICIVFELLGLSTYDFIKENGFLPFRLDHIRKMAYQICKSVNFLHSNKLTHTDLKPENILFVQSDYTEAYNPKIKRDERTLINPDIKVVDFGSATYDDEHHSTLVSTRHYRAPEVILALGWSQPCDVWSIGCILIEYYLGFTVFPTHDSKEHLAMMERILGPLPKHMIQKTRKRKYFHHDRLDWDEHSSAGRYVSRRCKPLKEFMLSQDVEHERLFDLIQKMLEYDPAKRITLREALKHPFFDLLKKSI

Solubility = format: physicochemical; conditions: data not shown
Plk1 = Plk1 (Homo sapiens, UniProt P53350); assay: Kinase profiling screen, Plk1; format: biochemical; conditions: 1 μM, in duplicate
Sequence of Plk1 (P53350 whole entry): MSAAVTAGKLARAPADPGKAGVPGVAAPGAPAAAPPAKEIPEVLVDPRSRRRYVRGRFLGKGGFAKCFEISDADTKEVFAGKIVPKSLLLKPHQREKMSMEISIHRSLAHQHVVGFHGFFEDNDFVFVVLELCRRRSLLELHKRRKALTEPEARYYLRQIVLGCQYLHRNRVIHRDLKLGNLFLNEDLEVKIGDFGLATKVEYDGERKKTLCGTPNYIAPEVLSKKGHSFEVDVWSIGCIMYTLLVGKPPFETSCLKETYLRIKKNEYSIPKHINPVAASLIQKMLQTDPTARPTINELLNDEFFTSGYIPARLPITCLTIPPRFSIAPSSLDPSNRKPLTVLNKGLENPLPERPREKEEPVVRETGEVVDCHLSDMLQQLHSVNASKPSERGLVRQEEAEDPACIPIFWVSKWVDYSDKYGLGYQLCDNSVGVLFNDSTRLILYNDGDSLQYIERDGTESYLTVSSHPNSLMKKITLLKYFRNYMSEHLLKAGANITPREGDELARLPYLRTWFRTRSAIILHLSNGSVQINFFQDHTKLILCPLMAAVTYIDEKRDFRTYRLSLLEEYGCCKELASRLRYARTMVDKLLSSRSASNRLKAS

CDK4 = CDK4 (Homo sapiens, UniProt P11802); assay: CDK4 biochemical enzyme inhibition; conditions: read-out: CDK4 IC50
Sequence of CDK4 (P11802 whole entry): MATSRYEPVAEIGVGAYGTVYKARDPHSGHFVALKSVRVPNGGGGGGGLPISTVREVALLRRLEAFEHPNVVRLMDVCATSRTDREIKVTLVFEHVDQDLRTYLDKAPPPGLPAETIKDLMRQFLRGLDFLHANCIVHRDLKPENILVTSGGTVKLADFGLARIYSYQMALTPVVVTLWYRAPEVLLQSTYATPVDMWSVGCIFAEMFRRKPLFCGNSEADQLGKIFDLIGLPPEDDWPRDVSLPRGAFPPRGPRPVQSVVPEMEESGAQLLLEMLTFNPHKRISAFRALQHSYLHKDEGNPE
Sequence of CDK4 (P30281 whole entry partner): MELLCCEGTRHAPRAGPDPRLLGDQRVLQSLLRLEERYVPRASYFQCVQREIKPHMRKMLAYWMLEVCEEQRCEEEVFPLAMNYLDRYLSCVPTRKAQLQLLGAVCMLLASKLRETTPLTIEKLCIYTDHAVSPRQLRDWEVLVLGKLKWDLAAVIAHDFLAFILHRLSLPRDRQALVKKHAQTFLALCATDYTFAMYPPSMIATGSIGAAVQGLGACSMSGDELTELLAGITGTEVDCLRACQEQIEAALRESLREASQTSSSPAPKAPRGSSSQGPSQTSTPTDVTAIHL

CLK2 = CLK2 (Homo sapiens, UniProt P49760); assay: CLK2 biochemical enzyme inhibition; conditions: 20 versus its enantiomer 21
Sequence of CLK2 (P49760 whole entry): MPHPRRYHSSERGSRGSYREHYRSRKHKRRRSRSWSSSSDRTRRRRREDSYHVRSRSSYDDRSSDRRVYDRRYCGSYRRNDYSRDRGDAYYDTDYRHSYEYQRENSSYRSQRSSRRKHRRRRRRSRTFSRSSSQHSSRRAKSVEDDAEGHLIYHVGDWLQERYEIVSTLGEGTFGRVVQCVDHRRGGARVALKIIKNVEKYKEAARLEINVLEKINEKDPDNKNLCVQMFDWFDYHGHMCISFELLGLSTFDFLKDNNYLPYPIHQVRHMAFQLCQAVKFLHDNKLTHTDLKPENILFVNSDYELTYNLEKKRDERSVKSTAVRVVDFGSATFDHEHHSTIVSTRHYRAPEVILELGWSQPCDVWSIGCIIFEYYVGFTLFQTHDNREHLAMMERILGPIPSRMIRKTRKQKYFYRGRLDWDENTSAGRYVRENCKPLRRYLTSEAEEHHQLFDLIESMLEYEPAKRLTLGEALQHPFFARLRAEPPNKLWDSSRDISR

SMILES: CC(C)n1cnc2c(Nc3cccc(Cl)c3)nc(N[C@@H]3CCCC[C@@H]3N)nc21 [Compound 9]
activity in the MDM2-Luc assay [1]: strong luciferase response
off-target activity against Flt3 (Flt3): some significant off-target activity
off-target activity against Src(1-530) (Src(1-530)): some significant off-target activity

SMILES: CC(C)n1cnc2c(Nc3cccc(Cl)c3)nc(N[C@H]3CCCC[C@H]3N)nc21 [Compound 10]
activity in the MDM2-Luc assay [1]: strong luciferase response

SMILES: CC(C)n1ccc2c(Nc3cccc(Cl)c3)nc(N[C@H]3CCCC[C@H]3N)nc21 [Compound 11]
activity in the MDM2-Luc assay at 10 μM [1]: completely abrogated all activity

SMILES: CCn1cnc2c(Nc3cccc(Cl)c3)nc(N[C@@H]3CCCC[C@@H]3NC(C)=O)nc21 [Compound 12]
activity in the MDM2-Luc assay at 10 μM [1]: completely abrogated all activity

SMILES: COCCNc1nc(Nc2cccc(Cl)c2)c2ncn(C(C)C)c2n1 [Compound 13]
activity in the MDM2-Luc assay [1]: dramatically reduced activity
activity in the CLK assay (CLK1): active
solubility (Solubility): very poor solubility

SMILES: CC(=O)Nc1cc(Cl)cc(Nc2nc(N[C@@H]3CCCC[C@@H]3N)nc3c2ncn3C(C)C)c1 [Compound 15]
activity in the MDM2-Luc assay [1]: strong MDM2-Luc activity; also recorded: strong luciferase response

SMILES: COC(=O)c1c(/C(C#N)=C\N)c2ccc(Cl)c(Cl)c2n1C [KH-CB19, reference compound]
activity in the MDM2-Luc assay [1]: modest activity; also recorded: barely passes the minimal hit criteria

SMILES: COc1ccc2c(C)nc(Nc3nc(C)c(C)c(O)n3)nc2c1 [Madrasin, reference compound]
activity in the MDM2-Luc assay at 10 μM [1]: neither compound showed significant activity

Continued, in another order:

off-target activity against Flt3 (Flt3): off-target activity
off-target activity against Src(1-530) (Src(1-530)): off-target activity
off-target activity against Plk1 (Plk1): off-target activity
SMILES: CC(C)n1cnc2c(Nc3cc(N)cc(Cl)c3)nc(N[C@@H]3CCCC[C@@H]3N)nc21 [Compound 14]
activity in the MDM2-Luc assay [1]: strong MDM2-Luc activity; also recorded: strong luciferase response

IC50 (CDK4): 611 nM
SMILES: CC(=O)Nc1cc(Cl)cc(Nc2nc(N[C@@H]3CCCC[C@@H]3N)nc3c2ncn3C(C)C)c1 [Compound 18]

potency difference between enantiomers for CLK2 (CLK2): > 10 fold
SMILES: CC(C)n1cnc2c(Nc3cc(N)cc(Cl)c3)nc(N[C@H]3CCCC[C@@H]3N)nc21 [Compound 20]
